Test [1] relates to A549. The test can be described thus: Cytotoxicity against human A549 cells assessed as reduction in cell viability after 72 hrs by MTT assay. It counts as functional, cell-based. A digest of the protocol:
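MTT viability screen in A549 cells with 72 h compound exposure; value reported as IC50.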

Test [2] concerns A549. As to the kind of experiment: Induction of apoptosis in human A549 cells assessed as dead cells at 50 uM after 24 hrs by Annexin V/7-AAD staining based flow cytometry relative to control. It counts as functional. In a few lines:
(§1)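 A549 cells exposed for 24 h at 10, 50 or 100 μM, then stained with Annexin-V and 7AAD (Annexin-V and Dead Cell assay kit). Dead and apoptotic populations were counted by flow cytometry on a Muse Cell Analyzer and compared with untreated control. Values are averages of three independent experiments with SD.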
(In general: Flow cytometry measures light scatter and fluorescence of single cells or particles in a stream.)

The subject of test [3] is A549. The test can be described thus: Induction of cell morphological changes in human A549 cells at 10 to 100 uM after 3 hrs. It counts as functional, cell-based.
Test [4] concerns A549. The test can be described thus: Induction of apoptosis in human A549 cells assessed as late apoptotic cells at 100 uM after 24 hrs by Annexin V/7-AAD staining based flow cytometry (reference value: 1.5%). It counts as functional.
The test system of test [5] is A549. As to the kind of experiment: Induction of apoptosis in human A549 cells assessed as dead cells at 100 uM after 24 hrs by Annexin V/7-AAD staining based flow cytometry relative to control. In kind it is functional. A digest of the protocol:
as §1

Test [6] concerns A549. As to the kind of experiment: Induction of apoptosis in human A549 cells assessed as dead cells at 10 uM after 24 hrs by Annexin V/7-AAD staining based flow cytometry relative to control. It counts as functional. A digest of the protocol:
as §1

Test [7] deals with A549. As to the kind of experiment: Induction of apoptosis in human A549 cells assessed as late apoptotic cells at 10 uM after 24 hrs by Annexin V/7-AAD staining based flow cytometry (reference value: 1.5%). It counts as functional.
Test [8] relates to A549. The test can be described thus: Induction of morphological changes in human A549 cells assessed as increase in vacuole appearance at 10 to 100 uM after 24 hrs. In kind it is functional, cell-based. In a few lines: (§2)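 A549 cells treated 24 h at 10, 50 or 100 μM, then photographed to assess rounding and vacuole appearance.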
The subject of test [9] is A549. The test can be described thus: Induction of autophagy in human A549 cells assessed as increase in LC3-2 level at 10 to 100 uM after 24 hrs by Western blot analysis. In kind it is functional, cell-based. In a few lines: (§3)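 A549 cells exposed 24 h to 10, 50 or 100 μM, then harvested and analysed by Western blot for cleaved PARP and for LC3-II conversion.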
In general terms: Immunoblotting shows a protein as a band on a membrane.

Test [10] has as its system A549. As to the kind of experiment: Induction of apoptosis in human A549 cells assessed as early apoptotic cells at 50 uM after 24 hrs by Annexin V/7-AAD staining based flow cytometry (reference value: 8.55%). It counts as functional.
Test [11] concerns A549. The test can be described thus: Induction of apoptosis in human A549 cells assessed as early apoptotic cells at 100 uM after 24 hrs by Annexin V/7-AAD staining based flow cytometry (reference value: 8.55%). It counts as functional.
The subject of test [12] is A549. The test can be described thus: Induction of autophagy in human A549 cells after 6 to 24 hrs by MDC-staining based fluorescence imaging analysis. It counts as functional, cell-based. A digest of the protocol: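 Autophagic vacuoles stained with monodansylcadaverine (MDC). Imaging was done after 24 h at 10, 50 or 100 μM. Relative fluorescence (Ex/Em 335/512 nm) was measured after 6 h at 6.2–100 μM.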

The subject of test [13] is A549. As to the kind of experiment: Induction of apoptosis in human A549 cells assessed as viable cells at 50 uM after 24 hrs by Annexin V/7-AAD staining based flow cytometry (reference value: 89.95%). In kind it is functional. To be noted: A549, 24 h, read-out: Activity.
In test [14] the test system is A549. The test can be described thus: Induction of autophagy in human A549 cells at 10 to 100 uM after 24 hrs by MDC-staining based fluorescence imaging analysis in presence of autophagy inhibitor bafilomycin A1. In kind it is functional, cell-based. A digest of the protocol:
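A549 cells co-treated 24 h with 10, 50 or 100 μM plus or minus 10 nM bafilomycin A1. Autophagy was quantified by MDC staining fluorescence. Values are means of three independent experiments with SD.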

The test system of test [15] is A549. As to the kind of experiment: Induction of apoptosis in human A549 cells assessed as increase in PARP cleavage after 24 hrs by Western blot analysis. It counts as functional, cell-based. In a few lines: as §3
In test [16] the test system is A549. As to the kind of experiment: Induction of apoptosis in human A549 cells assessed as late apoptotic cells at 50 uM after 24 hrs by Annexin V/7-AAD staining based flow cytometry (reference value: 1.5%). It counts as functional.
The subject of test [17] is A549. As to the kind of experiment: Induction of apoptosis in human A549 cells assessed as viable cells at 100 uM after 24 hrs by Annexin V/7-AAD staining based flow cytometry (reference value: 89.95%). In kind it is functional. The settings on record: A549, 24 h, read-out: Activity.
Test [18] concerns A549. As to the kind of experiment: Induction of apoptosis in human A549 cells assessed as viable cells at 10 uM after 24 hrs by Annexin V/7-AAD staining based flow cytometry (reference value: 89.95%). It counts as functional. The settings on record: A549, 24 h, read-out: Activity.
Test [19] deals with A549. As to the kind of experiment: Induction of apoptosis in human A549 cells assessed as increase in apoptotic cells at 10 to 100 uM after 24 hrs by Annexin V/7-AAD staining based flow cytometry in presence of autophagy inhibitor bafilomycin A1. In kind it is functional, cell-based. In a few lines:
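A549 cells treated 24 h at 10, 50 or 100 μM with or without 10 nM bafilomycin A1. Apoptosis was read by Annexin-V/7AAD on a Muse Cell Analyzer. Values are means of three independent experiments with SD, and significance was tested against control and between ± Baf.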

Test [20] relates to A549. As to the kind of experiment: Induction of morphological changes in human A549 cells assessed as appearance of rounded cell at 10 to 100 uM after 24 hrs. It counts as functional, cell-based. A digest of the protocol:
as §2

Test [21] deals with A549. As to the kind of experiment: Induction of apoptosis in human A549 cells assessed as early apoptotic cells at 10 uM after 24 hrs by Annexin V/7-AAD staining based flow cytometry (reference value: 8.55%). It counts as functional.
Setting [22] is: Homo sapiens, A549, 72 h, read-out: IC50.

The structures appear in SMILES notation. Calls of active or inactive are those of the source. The calls are words filed in the database; no cut-off is given here.

As usually defined, the IC50 is the concentration needed to halve the response being measured. `O=[N+]([O-])c1ccc(-c2[nH]c3ccccc3c2-c2ccccc2)cc1`: the IC50 in the test with A549 [1] (setting [22]) stood at 24.8 µM.

As for `COc1ccc(-c2[nH]c3ccccc3c2-c2ccccc2)cc1`, the IC50 with A549 [1] (setting [22]) came to 288 µM.

Regarding `c1ccc(-c2[nH]c3ccccc3c2-c2ccccc2)cc1`, the IC50 in the test on A549 [1] (setting [22]) amounted to 58.7 µM.

Take `CC(=O)Nc1ccc(-c2[nH]c3ccccc3c2-c2ccccc2)cc1`: in the test on A549 [1] (a549), the half-maximal inhibitory concentration (IC50) result is “ND(Insoluble)”.

Regarding `N#Cc1ccc(-c2[nH]c3ccccc3c2-c2ccccc2)cc1`, the IC50 in the test with A549 [1] (setting [22]) was found to be 15 µM.

Consider `Nc1ccc(-c2[nH]c3ccccc3c2-c2ccccc2)cc1`, for which, in the test with A549 [1] (setting [22]), the half-inhibitory concentration (IC50) was 54.7 µM.

For `CC(=O)Nc1ccc(-c2c(-c3ccccc3)[nH]c3ccccc23)cc1`, the IC50 entry in the test with A549 [1] (a549) is reported as “ND(Insoluble)”.

Consider `O=[N+]([O-])c1ccc(-c2c(-c3ccccc3)[nH]c3ccccc23)cc1`, for which the IC50 with A549 [1] (setting [22]) worked out at 38.4 µM.

In the case of `N#Cc1ccc(-c2c(-c3ccccc3)[nH]c3ccccc23)cc1`, the IC50 in the test on A549 [1] (setting [22]) came out at 18.3 µM.

With `COc1ccc(-c2c(-c3ccccc3)[nH]c3ccccc23)cc1`, the IC50 with A549 [1] (setting [22]) came out at 30 µM.

For the compound `Nc1ccc(-c2c(-c3ccccc3)[nH]c3ccccc23)cc1`, the 50% inhibitory concentration (IC50) in the test on A549 [1] (setting [22]) was found to be 83.4 µM.

As for `COC(=O)c1ccc(-c2c(-c3ccccc3)[nH]c3ccccc23)cc1`, the Activity in the test on A549 [2] turned out to be 0.25%; in the test with A549 [4], 39.7%; with A549 [5], 0.15%; with A549 [6] it was 0.4%; in the test on A549 [7], 2.8%; in the test with A549 [10], 17.45%. Also, the Activity in the test on A549 [11] is 9.7%; in the test with A549 [12], “Dose-dependent effect”; with A549 [15], “Dose-dependent effect”; in the test with A549 [16], 7.75%; with A549 [21] it was 14%. The result in the test with A549 [3], with A549 [8], with A549 [9] and in the test with A549 [20] was Active. Also, the IC50 in the test with A549 [1] (setting [22]) stood at 5.17 µM. Also, in the test with A549 [13], the viability at 50 µM worked out at 74.5%. Moreover, the outcome in the test with A549 [14] and in the test on A549 [19] was inactive. In addition, the viability at 100 µM in the test with A549 [17] is 50.5%. The viability at 10 µM in the test on A549 [18] worked out at 82.8%.

Regarding `COC(=O)c1ccc(-c2[nH]c3ccccc3c2-c2ccccc2)cc1`, in the test with A549 [1] (a549), the half-maximal inhibitory concentration (IC50) entry is on record as “ND(Insoluble)”.
